Source: ChEMBL document CHEMBL4261620, “Design, synthesis, and biological evaluation of 4-chloro-2H-thiochromenes featuring nitrogen-containing side chains as potent antifungal agents” (Bioorg Med Chem Lett, 2018)
In brackets after ≈: the same amount, converted by molar mass.

Key:
Candida albicans [1] = experiment: Antifungal activity against Candida albicans cpcc 400616 after 2 to 7 days by broth microdilution method; format: functional
Outline: (§1)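 Broth microdilution in 96-well plates per NCCLS. Compounds and fluconazole reference dissolved in DMSO, serially diluted in growth medium, then inoculum suspension added, final concentrations 128 to 0.25 µg/mL (twofold series). Incubated at 32°C. MIC read visually after 2-7 d.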

Aspergillus fumigatus = experiment: Antifungal activity against Aspergillus fumigatus cgmcc 3.7795 after 2 to 7 days by broth microdilution method; format: functional; outline: as §1
Candida tropicalis = experiment: Antifungal activity against Candida tropicalis cgmcc 2.3739 after 2 to 7 days by broth microdilution method; format: functional; outline: as §1
Cryptococcus neoformans = experiment: Antifungal activity against Cryptococcus neoformans cgmcc 2.3161 after 2 to 7 days by broth microdilution method; format: functional; outline: as §1
Candida albicans [2] = experiment: Antifungal activity against fluconazole-sensitive Candida albicans ATCC SC5314 after 2 to 7 days by broth microdilution method; format: functional; outline: as §1
Candida albicans [3] = experiment: Antifungal activity against fluconazole-resistant Candida albicans 103 after 2 to 7 days by broth microdilution method; format: functional
Outline: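 Broth microdilution per NCCLS. Compounds dissolved in DMSO, serially diluted in growth medium, then inoculum suspension added to give final concentrations of 128 to 0.25 µg/mL (twofold steps). Plates incubated at 32°C. MIC read by visual observation after 2-7 d. Fluconazole served as reference drug.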

HepG2 = experiment: Cytotoxicity against human HepG2 cells by MTT assay; format: cell-based
H9c2 = experiment: Cytotoxicity against rat H9c2 cells by MTT assay; format: cell-based
A549 = experiment: Cytotoxicity against human A549 cells by MTT assay; format: cell-based
HT-29 = experiment: Cytotoxicity against human HT-29 cells by MTT assay; format: cell-based

Structure (SMILES) | MIC (Candida albicans [1]) [µg/mL] | MIC (Aspergillus fumigatus) [µg/mL] | MIC (Candida tropicalis) [µg/mL] | MIC (Cryptococcus neoformans) [µg/mL] | MIC (Candida albicans [2]) [µg/mL] | MIC (Candida albicans [3]) [µg/mL] | IC50 (HepG2) [µg/mL] | IC50 (H9c2) [µg/mL] | IC50 (A549) [µg/mL] | IC50 (HT-29) [µg/mL]
O=C1CCSc2ccc(Cl)cc21 | 16 (≈ 80.5 µM) | > 128 | 8 (≈ 40.3 µM) | 32 (≈ 161 µM) | 4 (≈ 20.1 µM) | 16 (≈ 80.5 µM) | – | – | – | –
Fc1ccc2c(c1)C(Cl)=C(Cn1cncn1)CS2 | 16 (≈ 56.8 µM) | > 128 | 8 (≈ 28.4 µM) | 64 (≈ 227 µM) | 4 (≈ 14.2 µM) | 32 (≈ 114 µM) | – | – | – | –
CC(C)N(CC1=C(Cl)c2cc(Br)ccc2SC1)C(C)C | 0.5 (≈ 1.33 µM) | > 128 | > 128 | 0.25 (≈ 0.667 µM) | 0.5 (≈ 1.33 µM) | 0.5 (≈ 1.33 µM) | > 100 | > 100 | 36 (≈ 96.2 µM) | > 100
ClC1=C(CN2CCCC2)CSc2ccc(Br)cc21 | 16 (≈ 46.4 µM) | > 128 | 128 (≈ 371 µM) | 8 (≈ 23.2 µM) | 8 (≈ 23.2 µM) | 64 (≈ 186 µM) | – | – | – | –
COc1cccc2c1C(=O)c1c(O)c3c(c(O)c1C2=O)C[C@@](O)(C(=O)CO)C[C@@H]3O[C@H]1C[C@H](N)[C@H](O)[C@H](C)O1 | – | – | – | – | – | – | 2.9 (≈ 5.34 µM) | 0.29 (≈ 0.534 µM) | 1.77 (≈ 3.26 µM) | 1.44 (≈ 2.65 µM)
CCN(CC)CC1=C(Cl)c2cc(Cl)ccc2SC1 | 4 (≈ 13.2 µM) | > 128 | 2 (≈ 6.62 µM) | 1 (≈ 3.31 µM) | 0.5 (≈ 1.65 µM) | 8 (≈ 26.5 µM) | > 100 | > 100 | > 100 | > 100
ClC1=C(Cn2ccnc2)CSc2ccc(Cl)cc21 | 32 (≈ 108 µM) | 64 (≈ 215 µM) | 64 (≈ 215 µM) | 8 (≈ 26.9 µM) | 16 (≈ 53.8 µM) | 64 (≈ 215 µM) | – | – | – | –
CCN(CC)CC1=C(Cl)c2cc(Br)ccc2SC1 | 16 (≈ 46.1 µM) | > 128 | 64 (≈ 185 µM) | 4 (≈ 11.5 µM) | 8 (≈ 23.1 µM) | 64 (≈ 185 µM) | – | – | – | –
CN1CCN(CC2=C(Cl)c3cc(F)ccc3SC2)CC1 | 16 (≈ 51.1 µM) | > 128 | 32 (≈ 102 µM) | 1 (≈ 3.2 µM) | 16 (≈ 51.1 µM) | 16 (≈ 51.1 µM) | – | – | – | –
O=CC1=C(Cl)c2cc(Br)ccc2SC1 | 32 (≈ 111 µM) | > 128 | 64 (≈ 221 µM) | 32 (≈ 111 µM) | 16 (≈ 55.3 µM) | 64 (≈ 221 µM) | 26.6 (≈ 91.9 µM) | > 100 | > 100 | 28.8 (≈ 99.4 µM)
O=C1CCSc2ccc(F)cc21 | 32 (≈ 176 µM) | 64 (≈ 351 µM) | 16 (≈ 87.8 µM) | 64 (≈ 351 µM) | 8 (≈ 43.9 µM) | 64 (≈ 351 µM) | – | – | – | –
CN1CCN(CC2=C(Cl)c3cc(Br)ccc3SC2)CC1 | 16 (≈ 42.8 µM) | > 128 | 16 (≈ 42.8 µM) | 8 (≈ 21.4 µM) | 8 (≈ 21.4 µM) | 64 (≈ 171 µM) | – | – | – | –
CC(C)NCC1=C(Cl)c2cc(Cl)ccc2SC1 | 32 (≈ 111 µM) | 64 (≈ 222 µM) | 32 (≈ 111 µM) | 0.5 (≈ 1.73 µM) | 16 (≈ 55.5 µM) | 32 (≈ 111 µM) | – | – | – | –
Fc1ccc2c(c1)C(Cl)=C(CN1CCCCC1)CS2 | 2 (≈ 6.72 µM) | > 128 | 16 (≈ 53.7 µM) | 2 (≈ 6.72 µM) | 8 (≈ 26.9 µM) | 16 (≈ 53.7 µM) | – | – | – | –
O=CC1=C(Cl)c2cc(Cl)ccc2SC1 | 64 (≈ 261 µM) | > 128 | 32 (≈ 131 µM) | 32 (≈ 131 µM) | 32 (≈ 131 µM) | 64 (≈ 261 µM) | 21.5 (≈ 87.8 µM) | > 100 | > 100 | 18.4 (≈ 75.2 µM)
CC(C)N(CC1=C(Cl)c2cc(F)ccc2SC1)C(C)C | 4 (≈ 12.7 µM) | > 128 | 2 (≈ 6.37 µM) | 4 (≈ 12.7 µM) | 4 (≈ 12.7 µM) | 64 (≈ 204 µM) | – | – | – | –
ClC1=C(Cn2cncn2)CSc2ccc(Br)cc21 | > 128 | > 128 | > 128 | 8 (≈ 23.3 µM) | 64 (≈ 187 µM) | > 128 | – | – | – | –
Cc1ccc2c(c1)C(Cl)=C(CN1CCN(C)CC1)CS2 | 32 (≈ 104 µM) | > 128 | 8 (≈ 25.9 µM) | 32 (≈ 104 µM) | 8 (≈ 25.9 µM) | 64 (≈ 207 µM) | – | – | – | –
